Test results taken from ChEMBL document CHEMBL4229462, “Design and synthesis of novel anti-hyperalgesic agents based on 6-prenylnaringenin as the T-type calcium channel blockers” (Bioorg Med Chem, 2018).
Calls of active or inactive are those of the source.

Experiments:
[1] = molecular target: T1, Voltage-dependent T-type calcium channel subunit alpha-1H (Homo sapiens, UniProt O95180); test: Inhibition of human CaV3.2 expressed in HEK293 cells assessed as suppression of T-current amplitude by measuring remaining activity at 3 uM after 10 mins by whole cell patch clamp method relative to control; assay type: cell-based
T1 sequence (O95180 whole entry): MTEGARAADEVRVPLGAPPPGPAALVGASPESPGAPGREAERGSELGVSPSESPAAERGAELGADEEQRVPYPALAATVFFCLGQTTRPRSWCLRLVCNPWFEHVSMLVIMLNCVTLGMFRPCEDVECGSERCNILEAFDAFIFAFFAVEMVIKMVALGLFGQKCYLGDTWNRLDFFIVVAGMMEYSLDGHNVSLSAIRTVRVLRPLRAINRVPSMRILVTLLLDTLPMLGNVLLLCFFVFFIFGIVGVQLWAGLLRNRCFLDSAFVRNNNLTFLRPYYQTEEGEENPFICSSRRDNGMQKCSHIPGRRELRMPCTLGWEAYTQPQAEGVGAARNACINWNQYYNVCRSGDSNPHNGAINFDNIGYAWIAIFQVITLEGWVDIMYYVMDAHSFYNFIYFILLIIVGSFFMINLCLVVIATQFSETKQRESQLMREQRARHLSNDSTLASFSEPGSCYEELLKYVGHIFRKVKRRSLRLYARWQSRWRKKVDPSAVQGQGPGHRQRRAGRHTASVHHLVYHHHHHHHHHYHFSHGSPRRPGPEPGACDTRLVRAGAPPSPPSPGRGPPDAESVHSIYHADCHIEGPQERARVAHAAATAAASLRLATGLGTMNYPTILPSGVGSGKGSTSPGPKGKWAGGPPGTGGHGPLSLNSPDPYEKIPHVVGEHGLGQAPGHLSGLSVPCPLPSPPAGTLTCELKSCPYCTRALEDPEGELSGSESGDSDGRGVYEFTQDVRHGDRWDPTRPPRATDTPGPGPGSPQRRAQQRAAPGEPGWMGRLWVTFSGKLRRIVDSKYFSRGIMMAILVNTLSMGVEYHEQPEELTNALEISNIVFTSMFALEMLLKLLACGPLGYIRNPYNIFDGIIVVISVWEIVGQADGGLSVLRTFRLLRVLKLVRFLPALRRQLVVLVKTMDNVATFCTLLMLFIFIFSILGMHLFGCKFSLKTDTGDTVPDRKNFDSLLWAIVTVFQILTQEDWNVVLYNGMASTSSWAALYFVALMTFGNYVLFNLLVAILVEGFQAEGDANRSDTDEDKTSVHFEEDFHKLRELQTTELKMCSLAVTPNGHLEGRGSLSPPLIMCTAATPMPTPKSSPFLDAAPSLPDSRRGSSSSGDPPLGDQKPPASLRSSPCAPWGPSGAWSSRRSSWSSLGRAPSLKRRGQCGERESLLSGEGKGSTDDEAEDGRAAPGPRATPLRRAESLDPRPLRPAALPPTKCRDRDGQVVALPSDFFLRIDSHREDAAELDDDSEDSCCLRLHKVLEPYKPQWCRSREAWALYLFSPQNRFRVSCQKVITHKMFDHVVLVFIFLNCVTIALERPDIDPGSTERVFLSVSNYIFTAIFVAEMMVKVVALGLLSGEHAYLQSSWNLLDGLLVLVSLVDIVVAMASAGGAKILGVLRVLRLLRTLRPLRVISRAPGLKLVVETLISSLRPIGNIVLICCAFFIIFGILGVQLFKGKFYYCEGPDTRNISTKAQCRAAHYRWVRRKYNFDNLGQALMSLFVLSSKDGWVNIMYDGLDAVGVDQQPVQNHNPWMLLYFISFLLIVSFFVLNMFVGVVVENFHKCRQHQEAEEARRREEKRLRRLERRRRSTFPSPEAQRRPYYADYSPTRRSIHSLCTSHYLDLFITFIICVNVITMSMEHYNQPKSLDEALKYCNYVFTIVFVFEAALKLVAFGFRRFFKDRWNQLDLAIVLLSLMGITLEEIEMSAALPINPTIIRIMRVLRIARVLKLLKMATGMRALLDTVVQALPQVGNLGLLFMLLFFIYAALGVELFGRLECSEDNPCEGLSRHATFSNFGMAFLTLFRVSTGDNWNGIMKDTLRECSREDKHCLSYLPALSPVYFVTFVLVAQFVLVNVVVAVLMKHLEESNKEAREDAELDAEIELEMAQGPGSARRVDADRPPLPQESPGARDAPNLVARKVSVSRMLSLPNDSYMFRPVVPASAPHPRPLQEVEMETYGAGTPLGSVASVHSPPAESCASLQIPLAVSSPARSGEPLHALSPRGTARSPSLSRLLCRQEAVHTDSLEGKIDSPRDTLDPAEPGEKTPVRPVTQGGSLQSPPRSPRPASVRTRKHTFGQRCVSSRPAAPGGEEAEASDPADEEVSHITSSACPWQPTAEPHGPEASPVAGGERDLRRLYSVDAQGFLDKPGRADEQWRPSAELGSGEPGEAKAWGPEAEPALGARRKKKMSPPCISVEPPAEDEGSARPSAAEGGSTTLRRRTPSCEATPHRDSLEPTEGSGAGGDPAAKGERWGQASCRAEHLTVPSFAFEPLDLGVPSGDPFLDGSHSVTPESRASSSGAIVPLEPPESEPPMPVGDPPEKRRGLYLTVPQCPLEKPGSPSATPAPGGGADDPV
Outline: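 HEK293 cells stably expressing human Cav3.2 were recorded by whole-cell patch clamp, holding at −90 mV with a 30 mV test pulse evoking Ba²⁺ currents. Remaining T-current after 3 μM compound is given as % of control; some entries were measured at 1 μM.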

[2] = molecular target: T1, Voltage-dependent T-type calcium channel subunit alpha-1H; test: Inhibition of human CaV3.2 expressed in HEK293 cells assessed as suppression of T-current amplitude after 10 mins by whole cell patch clamp method; assay type: cell-based
Outline: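 Whole-cell patch clamp was done on HEK293 cells stably expressing human Cav3.2. Membrane was held at −90 mV and Ba²⁺ currents were evoked by a 30 mV test pulse. IC50 was derived from T-current suppression.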

[3] = molecular target: Voltage-dependent T-type calcium channel subunit alpha-1G (Homo sapiens, UniProt O43497); test: Inhibition of human CaV3.1 expressed in HEK293 cells assessed as suppression of T-current after 10 mins by whole cell patch clamp method; assay type: cell-based
Chain of Voltage-dependent T-type calcium channel subunit alpha-1G (O43497 whole entry): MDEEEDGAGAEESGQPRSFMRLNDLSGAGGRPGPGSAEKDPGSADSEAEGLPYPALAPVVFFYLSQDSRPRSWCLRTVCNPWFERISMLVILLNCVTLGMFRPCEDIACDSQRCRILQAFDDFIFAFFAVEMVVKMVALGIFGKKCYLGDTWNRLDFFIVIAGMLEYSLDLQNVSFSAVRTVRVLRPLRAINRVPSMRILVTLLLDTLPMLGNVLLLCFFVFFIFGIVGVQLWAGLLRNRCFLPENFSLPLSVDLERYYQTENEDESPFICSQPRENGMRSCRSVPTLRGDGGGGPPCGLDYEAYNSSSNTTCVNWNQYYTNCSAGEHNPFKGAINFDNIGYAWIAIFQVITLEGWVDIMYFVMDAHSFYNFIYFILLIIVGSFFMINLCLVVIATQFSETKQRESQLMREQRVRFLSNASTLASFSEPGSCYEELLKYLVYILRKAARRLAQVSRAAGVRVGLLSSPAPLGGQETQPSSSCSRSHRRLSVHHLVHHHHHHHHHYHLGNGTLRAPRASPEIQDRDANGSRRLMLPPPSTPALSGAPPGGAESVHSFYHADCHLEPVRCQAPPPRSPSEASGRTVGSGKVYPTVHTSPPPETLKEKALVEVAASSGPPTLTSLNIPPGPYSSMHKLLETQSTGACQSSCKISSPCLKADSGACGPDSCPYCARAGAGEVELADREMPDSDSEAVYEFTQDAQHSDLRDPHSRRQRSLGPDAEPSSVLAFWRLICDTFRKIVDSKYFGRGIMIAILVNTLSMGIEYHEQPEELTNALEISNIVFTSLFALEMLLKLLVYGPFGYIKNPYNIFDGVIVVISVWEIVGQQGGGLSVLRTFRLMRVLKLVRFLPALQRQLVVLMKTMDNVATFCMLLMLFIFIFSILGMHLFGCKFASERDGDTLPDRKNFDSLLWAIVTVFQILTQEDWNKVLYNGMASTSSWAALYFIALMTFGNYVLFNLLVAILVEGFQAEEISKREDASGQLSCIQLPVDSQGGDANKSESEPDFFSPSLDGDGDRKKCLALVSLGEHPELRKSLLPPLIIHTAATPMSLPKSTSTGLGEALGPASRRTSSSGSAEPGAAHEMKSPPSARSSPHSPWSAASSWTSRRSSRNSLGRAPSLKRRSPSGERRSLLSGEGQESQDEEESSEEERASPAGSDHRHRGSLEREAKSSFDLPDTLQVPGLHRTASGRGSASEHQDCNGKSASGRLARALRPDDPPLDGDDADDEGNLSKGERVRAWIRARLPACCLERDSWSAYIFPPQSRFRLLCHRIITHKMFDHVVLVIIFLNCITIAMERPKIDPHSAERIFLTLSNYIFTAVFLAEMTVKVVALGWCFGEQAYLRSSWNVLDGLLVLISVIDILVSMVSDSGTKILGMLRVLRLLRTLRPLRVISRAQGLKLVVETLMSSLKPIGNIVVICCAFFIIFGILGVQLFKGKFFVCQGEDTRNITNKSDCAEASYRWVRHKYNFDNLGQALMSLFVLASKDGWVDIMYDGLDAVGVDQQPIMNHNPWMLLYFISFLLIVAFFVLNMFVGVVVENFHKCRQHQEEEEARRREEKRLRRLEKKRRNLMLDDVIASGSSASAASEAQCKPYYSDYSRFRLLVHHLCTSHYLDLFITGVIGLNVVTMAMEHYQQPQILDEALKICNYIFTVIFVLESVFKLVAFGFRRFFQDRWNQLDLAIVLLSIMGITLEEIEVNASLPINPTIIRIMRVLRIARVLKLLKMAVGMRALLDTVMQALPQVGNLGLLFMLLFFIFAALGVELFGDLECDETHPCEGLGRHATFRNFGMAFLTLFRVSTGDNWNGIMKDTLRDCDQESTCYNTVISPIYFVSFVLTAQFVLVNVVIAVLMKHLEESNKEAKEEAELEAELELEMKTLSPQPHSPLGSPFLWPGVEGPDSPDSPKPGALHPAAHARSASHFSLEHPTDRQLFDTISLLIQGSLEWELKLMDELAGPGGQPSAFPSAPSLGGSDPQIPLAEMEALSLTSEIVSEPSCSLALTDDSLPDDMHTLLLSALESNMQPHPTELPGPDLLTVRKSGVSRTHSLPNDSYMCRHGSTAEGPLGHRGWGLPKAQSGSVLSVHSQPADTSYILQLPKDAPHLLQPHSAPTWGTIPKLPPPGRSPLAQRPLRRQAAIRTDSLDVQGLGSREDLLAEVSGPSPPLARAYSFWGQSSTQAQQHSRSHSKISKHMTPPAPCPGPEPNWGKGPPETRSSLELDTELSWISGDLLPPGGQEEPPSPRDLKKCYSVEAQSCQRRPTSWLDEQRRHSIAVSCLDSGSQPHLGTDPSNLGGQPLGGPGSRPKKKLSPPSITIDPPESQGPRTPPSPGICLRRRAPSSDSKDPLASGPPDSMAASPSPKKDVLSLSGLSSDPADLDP

[4] = Inhibition of T-type calcium channel in human Jurkat cells assessed as suppression of thapsigargin-induced intracellular calcium flux after 1 hr by indo-1 dye-based spectrofluorometric method; assay type: cell-based
Mus musculus [5] = test: Antihyperalgesic activity in ddY mouse assessed as suppression of partial sciatic nerve ligation-induced mechanical allodynia at 10 mg/kg, ip administered 7 days by Von Frey test; assay type: functional, organism-based
Outline: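 Male ddY mice (18–25 g) had the right sciatic nerve partially ligated under isoflurane and were tested one week later. Dosing was i.p. as a suspension in 0.5% carboxymethyl cellulose sodium, with vehicle-treated sham and PSNL groups. Ipsilateral hindpaw threshold was measured by von Frey up-down method before ligation and 0–90 min after injection. Data are mean with S.E.M. (5–11 mice), analysed non-parametrically.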

Mus musculus [6] = test: Antihyperalgesic activity in ddY mouse assessed as suppression of partial sciatic nerve ligation-induced mechanical allodynia at 20 mg/kg, ip administered 7 days by Von Frey test; assay type: functional, organism-based
Outline: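 Male ddY mice (18–25 g) had the right sciatic nerve partially ligated under isoflurane and were tested 7 days later. Compound was suspended in 0.5% CMC-Na and given i.p. Ipsilateral hindpaw threshold was measured by von Frey up-down method before ligation and over 0–90 min post-dose. Data are mean ± S.E.M. (5–11 mice) with non-parametric statistics.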

[7] = Inhibition of T-type calcium channel (unknown origin); set-up: species or system Homo sapiens

C=CCc1ccc2c(c1O)C(=O)CC(c1ccccc1O)O2 (configuration not stated)
Activity [1]: 32%

C=CCc1c(O)cc2c(c1O)C(=O)CC(c1cccc(O)c1O)O2 (configuration not stated)
Activity [1]: 83.8%

C=CCc1c(O)cc2c(c1O)C(=O)CC(c1ccc(OC)cc1)O2 (configuration not stated)
Activity [1]: 50.8%

CC(C)=CCc1c(O)cc2c(c1O)C(=O)CC(c1ccc(O)c(O)c1)O2 (configuration not stated)
Activity [1]: 14.7%

CC(C)=CCc1c(O)cc(O)c2c1O[C@H](c1ccc(O)cc1)CC2=O
IC50 [2]: 1000 nM
IC50 [3]: 1000 nM

CC(C)=CCc1c(O)cc2c(c1O)C(=O)CC(c1c(O)cccc1O)O2 (configuration not stated)
Activity [1]: 10.3%

C=CCc1c(O)cc2c(c1O)C(=O)CC(c1ccc(O)c(O)c1)O2 (configuration not stated)
Activity [1]: 86.7%

CC(C)=CCc1c(O)cc2c(c1O)C(=O)CC(c1cc(O)cc(O)c1)O2 (configuration not stated)
Activity [1]: 80.9%

CC(C)=CCc1ccc2c(c1O)C(=O)CC(c1ccccc1)O2 (configuration not stated)
Activity [1]: 100%

C=CCc1ccc2c(c1O)C(=O)CC(c1ccc(C)cc1)O2 (configuration not stated)
Activity [1]: 72.7%

CC(C)=CCc1c(O)cc2c(c1O)C(=O)CC(c1cccc(O)c1O)O2 (configuration not stated)
Activity [1]: 67.1%

C=CCc1c(O)cc2c(c1O)C(=O)CC(c1ccccc1)O2 (configuration not stated)
Activity [1]: 70.1%

COCC(=O)O[C@]1(CCN(C)CCCc2nc3ccccc3[nH]2)CCc2cc(F)ccc2[C@@H]1C(C)C [MIBEFRADIL]
IC50 [4]: 1000 nM

COc1ccc(C2CC(=O)c3c(cc(O)c(CC=C(C)C)c3O)O2)cc1 (configuration not stated)
Activity [1]: 47.6%

CCC(=CCc1ccc2c(c1O)C(=O)CC(c1ccccc1O)O2)CC (configuration not stated)
Activity [1]: 16.1%

C=CCc1c(O)cc2c(c1O)C(=O)CC(c1ccccc1O)O2 (configuration not stated)
Activity [1]: 63%

CC(C)=CCc1ccc2c(c1O)C(=O)CC(c1ccccc1O)O2 (configuration not stated)
Activity [1]: 3.77%
IC50 [2]: 1250 nM

C=CCc1c(O)cc2c(c1O)C(=O)CC(c1cc(O)cc(O)c1)O2 (configuration not stated)
Activity [1]: 74.8%

C=CCc1c(O)cc2c(c1O)C(=O)CC(c1cccc(O)c1)O2 (configuration not stated)
Activity [1]: 76.8%

CC(C)=CCc1c(O)cc2c(c1O)C(=O)CC(c1ccccc1O)O2 (configuration not stated)
Activity [1]: 2.04%
IC50 [2]: 640 nM

C=CCc1ccc2c(c1O)C(=O)CC(c1ccc(Cl)cc1)O2 (configuration not stated)
Activity [1]: 35.9%

C=C(C)[C@H](CC=C(C)C)Cc1c(O)cc(O)c2c1O[C@H](c1ccc(O)cc1O)CC2=O [SOPHORAFLAVANONE G]
IC50 [2]: 1000 nM
IC50 [3]: 1000 nM

CC(C)=CCc1c(O)cc2c(c1O)C(=O)CC(c1ccc(O)cc1)O2 (racemic)
Activity [1]: 12.8%
IC50 [2]: 1000 nM
Activity (Mus musculus [5]): inactive
IC50 [3]: 1000 nM

CC(C)=CCc1c(O)cc2c(c1O)C(=O)CC(c1ccccc1)O2 (configuration not stated)
Activity [1]: 72.6%

CCCC(=CCc1c(O)cc2c(c1O)C(=O)CC(c1ccc(O)cc1)O2)CCC (configuration not stated)
Activity [1]: 36.8%

CC(C)CCc1c(O)cc2c(c1O)C(=O)CC(c1ccc(O)cc1)O2 (configuration not stated)
Activity [1]: 1.69%
IC50 [2]: 480 nM

CC(C)=CCc1ccc2c(c1O)C(=O)CC(c1ccc(Cl)cc1)O2 (configuration not stated)
Activity [1]: 78.5%

CCC(=CCc1c(O)cc2c(c1O)C(=O)CC(c1ccc(O)cc1)O2)CC (configuration not stated)
Activity [1]: 22.2%
IC50 [2]: 260 nM

CCC(CC)CCc1c(O)cc2c(c1O)C(=O)CC(c1ccc(O)cc1)O2 (configuration not stated)
Activity [1]: 10.1%

CCC(=CCc1c(O)cc2c(c1O)C(=O)CC(c1ccccc1O)O2)CC (configuration not stated)
Activity [1]: 0.33%
IC50 [2]: 390 nM
Activity (Mus musculus [5]): Active
Activity (Mus musculus [6]): Active

O=C1CC(c2ccc(O)cc2)Oc2cc(O)c(CC=C3CCCC3)c(O)c21 (configuration not stated)
Activity [1]: 1.44%
IC50 [2]: 460 nM

O=C1CC(c2ccc(O)cc2)Oc2cc(O)c(CCC3CCCC3)c(O)c21 (configuration not stated)
Activity [1]: 5.42%
IC50 [2]: 500 nM

CC(C)=CCc1c(O)cc2c(c1O)C(=O)CC(c1ccc(Cl)cc1)O2 (configuration not stated)
Activity [1]: 59.7%

COc1ccc(C2CC(=O)c3c(ccc(CC=C(C)C)c3O)O2)cc1 (configuration not stated)
Activity [1]: 81.9%

CCOc1ccc(C2CC(=O)c3c(ccc(CC=C(CC)CC)c3O)O2)cc1 (configuration not stated)
Activity [1]: 57.8%

C=CCc1c(O)cc2c(c1O)C(=O)CC(c1ccc(Cl)cc1)O2 (configuration not stated)
Activity [1]: 51.9%

CC(C)=CCc1ccc2c(c1O)C(=O)CC(c1ccc(C)cc1)O2 (configuration not stated)
Activity [1]: 103%

C=CCc1ccc2c(c1O)C(=O)CC(c1ccc(OC)cc1)O2 (configuration not stated)
Activity [1]: 59%

C=CCc1ccc2c(c1O)C(=O)CC(c1ccccc1)O2 (configuration not stated)
Activity [1]: 90.1%

CCC1(C)CC(=O)NC1=O (configuration not stated) [ETHOSUXIMIDE]
IC50 [7]: 600000 nM

C=CCc1ccc2c(c1O)C(=O)CC(c1ccc(OCC)cc1)O2 (configuration not stated)
Activity [1]: 65.2%

CC(C)=CCc1c(O)cc2c(c1O)C(=O)CC(c1cccc(O)c1)O2 (configuration not stated)
Activity [1]: 2.09%
IC50 [2]: 1020 nM
